From PubChem BioAssay
Shown are actives, neighbours in structure and some others; about 2.2% of the full set was active somewhere.
FN deposition inh = inhibitors of fibronectin matrix deposition, primary screen, AH1F cells, Alexa488-fibronectin fluorescence, plate reader; AH1F fibroblasts, overnight; inhibition, % at 12.6 µM; 350,000 tested, 0.086% active;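 active = mean inhibition across replicates of 30% or more, regardless of how many single replicates reach that level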
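Assay system: AH1F fibroblast monolayer, labelled fibronectin deposition. Amount: 10000 cells per well. Also added: labelled fibronectin 24 nM. Compound: single-point pinned compound. Incubation: cell attachment 1 h, compound and FN exposure overnight. Detection: fluorescence after three HBSS washes, excitation 485 nm, emission 525 nm. Read-out: inhibition of fibronectin deposition signal.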
ERAP1 HTS inh = human ERAP1 aminopeptidase inhibitors, primary screen, biochemical, single point, plate reader; recombinant ERAP1, Leu-AMC fluorescence, 60 min; inhibition, % at 10.7 µM; 340,000 tested, 0.15% active;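 active = mean replicate inhibition of at least 30%, or all replicates individually reaching that 30% level; inactive = mean below 30% and not every replicate reaching it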
PGC1a acetyl inh = inhibitors of PGC1a acetylation signal, primary screen, cell-based, U2OS, AlphaScreen, inhibitor mode; AlphaScreen anti-acetyl-lysine; with virally co-expressed GCN5 acetyltransferase; inhibition, % at 15.6 µM; 350,000 tested, 0.17% active; AID 651687, 2012;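 active = every replicate shows inhibition of at least 40%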
SIRT5 inh = SIRT5 desuccinylase inhibitors, primary screen, biochemical, fluorescence imaging, single point, set 5. NAD-dependent protein deacylase sirtuin-5, mitochondrial (Homo sapiens), Q9NXA8. Purified SirT5, succinyl-peptide AMC, trypsin-coupled fluorescence. inhibition, % at 15 µM. 330,000 tested, 1.1% active; in the data active = inhibition above about 15%
Target sequence (Q9NXA8 whole entry, looked up): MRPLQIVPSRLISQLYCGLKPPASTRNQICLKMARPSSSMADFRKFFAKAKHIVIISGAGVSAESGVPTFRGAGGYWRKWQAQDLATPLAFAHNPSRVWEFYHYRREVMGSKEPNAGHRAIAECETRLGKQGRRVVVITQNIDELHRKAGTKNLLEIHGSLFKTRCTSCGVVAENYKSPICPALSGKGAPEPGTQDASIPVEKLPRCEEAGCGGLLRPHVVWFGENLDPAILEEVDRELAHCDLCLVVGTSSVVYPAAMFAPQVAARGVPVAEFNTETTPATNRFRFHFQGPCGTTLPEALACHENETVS
FGF22 binding = binders of human FGF22 protein, primary screen, FGF22 synaptogenesis inhibitor project, biophysical, thermal shift, single point | recombinant FGF22 thermal shift, SYPRO orange fluorescence; percent of sucrose octasulfate shift, DMSO zero | activity (Tm shift, normalised), % at 9.99 µM | Fibroblast growth factor 22 (Homo sapiens), Q9HCT0 | AID 651658, 2012 | 340,000 tested, 1.5% active;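 active = mean Tm shift, scaled 0 neutral to 100 positive control, at about 1.3% or above, every replicate too, limit read from the data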
Target sequence (Q9HCT0 whole entry, looked up): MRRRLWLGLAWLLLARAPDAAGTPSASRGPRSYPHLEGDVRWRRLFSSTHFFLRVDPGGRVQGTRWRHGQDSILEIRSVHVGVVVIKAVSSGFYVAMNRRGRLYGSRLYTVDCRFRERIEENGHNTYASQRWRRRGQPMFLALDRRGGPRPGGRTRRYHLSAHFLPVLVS
Large screens that a line does not name were inactive.

O=C(C[C@H]1CC[C@@H](NC(=O)c2cccc(F)c2)[C@@H](CO)O1)NCCN1CCCC1	none
CC(C)CC#Cc1ccc2c(c1)O[C@@H](CN(C)Cc1ccccc1F)[C@@H](C)CN([C@@H](C)CO)S2(=O)=O	SIRT5 inh 16
COc1ccc2c3c(n(C)c2c1)[C@H](CO)N(C(=O)c1cccnc1)CC31CN(C)C1	none (no result: FN deposition inh, ERAP1 HTS inh, SIRT5 inh, FGF22 binding)
CC(C)NC(=O)N(C)C[C@@H]1Oc2c(cccc2N(C)C)C(=O)N(C)C[C@@H]1C	none (no result: ERAP1 HTS inh, PGC1a acetyl inh, SIRT5 inh, FGF22 binding)
COc1ccccc1-c1ccc2c(c1)O[C@H](CN(C)S(=O)(=O)c1ccccc1)[C@@H](C)CN([C@H](C)CO)S2(=O)=O	none
C[C@H]1CN([C@@H](C)CO)C(=O)CCCn2nncc2CO[C@H]1CN(C)Cc1cccnc1	none
O=C(N/N=C(\c1ccccc1)c1ccccn1)c1cccc([N+](=O)[O-])c1	none (no result: FN deposition inh, ERAP1 HTS inh, SIRT5 inh, FGF22 binding)
COc1ccc(S(=O)(=O)N(C)C[C@H]2Oc3cc(C#CC4CCCC4)ccc3S(=O)(=O)N([C@@H](C)CO)C[C@@H]2C)cc1	SIRT5 inh 24.6 (no result: FGF22 binding)
CC(=O)N(C)C[C@@H]1Oc2ncc(C#Cc3ccncc3)cc2C(=O)N([C@H](C)CO)C[C@H]1C	none
CCOc1cc(/C=N/n2cnnc2)ccc1OS(=O)(=O)c1ccc(C)cc1	FGF22 binding 43.7 (no result: PGC1a acetyl inh)
CC(C)NC(=O)N(C)C[C@H]1Oc2cc(-c3ccncc3)ccc2S(=O)(=O)N([C@H](C)CO)C[C@H]1C	none
O=C(Nc1nc(-c2ccc(-c3ccccc3)cc2)cs1)c1cc([N+](=O)[O-])ccc1N1CCOCC1	FGF22 binding 43.4
O=C(Nc1cccc(Cl)c1)N[C@H]1CC[C@@H](CCNC(=O)C2CCCCC2)O[C@H]1CO	none
C[C@@H]1CN([C@H](C)CO)C(=O)c2cc(NS(=O)(=O)c3cccs3)ccc2O[C@@H]1CN(C)Cc1ccc(Cl)c(Cl)c1	none (no result: FN deposition inh)
Cc1cc2occ(CC(=O)NC3CCCc4ccccc43)c2cc1C (stereo not given)	FGF22 binding 43 (no result: PGC1a acetyl inh)
CNc1nc(-c2ccc(OC)cc2)c(-c2ccc(OC)cc2)s1	none (no result: ERAP1 HTS inh)
CC1=NN(c2ccccc2)C(=O)C1/C=C1\NC(=S)NC1=O (stereo not given)	SIRT5 inh 15 (no result: FN deposition inh, PGC1a acetyl inh)
COc1ccc(S(=O)(=O)Nc2ccc3c(c2)C(=O)N([C@H](C)CO)C[C@H](C)[C@H](CN(C)S(C)(=O)=O)OCCCC[C@H](C)O3)cc1	none (no result: FN deposition inh)
CC1CCCC(C)N1C(=O)CSc1nnc(COc2cccc3cccnc23)o1 (stereo not given)	FGF22 binding 43
C[C@@H]1CN([C@@H](C)CO)S(=O)(=O)c2ccc(C#CC3CC3)cc2O[C@@H]1CN(C)Cc1ccccc1F	none (no result: ERAP1 HTS inh, SIRT5 inh, FGF22 binding)
C[C@@H]1CN([C@@H](C)CO)C(=O)c2cc(C#CC3(O)CCCC3)cnc2O[C@@H]1CN(C)Cc1ccccc1	none (no result: FN deposition inh)
CCC(O)c1cnc(OCc2ccccc2)nc1OCc1ccccc1 (stereo not given)	FGF22 binding 30 (no result: SIRT5 inh)
CCC(C)(C)C1CCC(=NNS(=O)(=O)c2ccc(C)c([N+](=O)[O-])c2)CC1 (stereo not given)	SIRT5 inh 18.0 (no result: PGC1a acetyl inh)
CC(=O)Nc1cccc(-c2ccnc3c2CC(C)(C(=O)Nc2cccc(C(F)(F)F)c2)O3)c1 (stereo not given)	FN deposition inh 30
CCCCC(=O)NNC(=O)c1c(O)c2ccccc2[nH]c1=O	SIRT5 inh 15.8 (no result: ERAP1 HTS inh)
CCCCCCCCCCOC(=O)Cn1c(COc2ccc(Cl)cc2)[n+](C)c2ccccc21	ERAP1 HTS inh 34.5 (no result: PGC1a acetyl inh)
CCc1ccccc1NC(=S)NC1CC2CCC(C1)N2Cc1ccc(F)cc1 (stereo not given)	FGF22 binding 1.5 (no result: PGC1a acetyl inh)
O=C(c1ccccc1F)N1C[C@H]2[C@@H](c3ccccc31)[C@H](CO)N2C(=O)c1cccnc1	none (no result: FN deposition inh)
NC(=O)c1ccc(-c2c(-c3ccccc3)sc3ccccc23)cc1	SIRT5 inh 29.3 (no result: PGC1a acetyl inh)
C[C@H]1CN([C@@H](C)CO)C(=O)Cc2cc(NC(=O)NC3CCCCC3)ccc2O[C@H]1CN(C)S(C)(=O)=O	none (no result: FN deposition inh)
CO[C@H]1O[C@H](CO)[C@@H](OC(=O)Nc2cccc(F)c2)[C@H](OC(=O)Nc2ccc3c(c2)OCO3)[C@H]1OC(=O)Nc1ccc2c(c1)OCO2	none (no result: FN deposition inh, PGC1a acetyl inh)
Cc1ccc(-c2ccc(CN3C(C(C)C)C(=O)N(Cc4cn(Cc5ccco5)nn4)CCS3(=O)=O)cc2)cc1 (stereo not given)	SIRT5 inh 16
COCC(=O)N1C[C@H](C)[C@H](OC)CN(C)C(=O)c2cc(NC(=O)NC(C)C)ccc2OC[C@H]1C	none
Cc1noc(C)c1S(=O)(=O)N(C)C[C@@H]1Oc2ccc(NC(=O)Cc3ccccc3)cc2CC(=O)N([C@H](C)CO)C[C@@H]1C	none (no result: FN deposition inh, ERAP1 HTS inh, SIRT5 inh)
CCOc1ccc(CC(=O)Nc2ccc(NC(=O)c3ccco3)cc2)cc1OCC	FGF22 binding 43.9
